PMC5548977 (ESMO Open, 2017)

Key:
[1] = ref 9 10, cited from earlier work
[2] = system: metastatic osteosarcoma cells; details: ex vivo lung metastases model; cited from earlier work
[3] = in vitro, combination with different classes of cancer drugs; ref 23 24; cited from earlier work
GRP78 = details: tumour cells; independent preclinical studies; cited from earlier work
advanced solid tumours = experiment: Anti-tumour activity, tumour response by CT; type: in vivo, human
Method in brief: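 Adult patients with refractory advanced solid tumours got intravenous infusions on days 1, 8 and 15 of 28-day cycles, at 20–780 mg/m2. CT response assessment was done at baseline and every two cycles per RECIST V.1.1. Disease control was defined as CR, PR or SD. Evaluable patients had at least one response assessment. Treatment continued until confirmed PD. Analysis was descriptive.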

[4] = system: drug-resistant PDAC cells; details: cited from earlier work
[5] = Pharmacokinetics: total ruthenium in plasma by ICP-MS, cycle 1; type: in vivo, human
Method in brief: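 Cycle 1 plasma was taken on days 1, 2 and 8, pre-infusion and at 15 min, 30 min, 1, 2, 4, 6–8, 10–12 and 24 hours post-infusion, plus pre-dose day 8. Total ruthenium (free and bound) was measured by ICP-MS. Drug was reconstituted in normal saline and given intravenously over 30 min (<500 mL) or 60–90 min (>500 mL). Parameters were derived from concentration–time data and summarised descriptively.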

[6] = system: patients with advanced solid tumours; experiment: Phase I dose-escalation study: adverse events, dose-limiting toxicities, MTD; type: in vivo, human
Method in brief: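 Dosing was intravenous on days 1, 8 and 15 every 28 days, with dose by BSA (actual weight) recalculated each cycle. Escalation started at 20 mg/m2 with one patient per level, doubling until ≥grade 2 toxicity, then 3+3, across nine cohorts up to 780 mg/m2, with an expansion cohort at MTD. Dexamethasone 10 mg IV plus IV 5-HT antagonist premedication was recommended. AEs/DLTs were graded by NCI CTCAE V.3.0 and followed 30 days post-treatment.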

[7] = 10 patients with disease control
[8] = efficacy-evaluable population (n=38)

imidazolium-(trans-DMSO-imidazole-tetrachlororuthenate) [NAMI-A]
tolerability ([1]; monotherapy, clinic trials): moderately tolerated | activity in combination ([1]; phase I/II combination study with gemcitabine): less activity in combination than with gemcitabine therapy alone

[Cl][Ru-]([Cl])([Cl])[Cl].[Na+].c1ccc2[nH]ncc2c1.c1ccc2[nH]ncc2c1 [IT-139, sodium trans-(tetrachlorobis(1H-indazole)ruthenate(III))]
tumour burden [2]: decrease in tumour burden after treatment | synergy in combination [3]: marked synergy | effect on stress induction of GRP78 (GRP78): suppressing the stress induction of GRP78 in tumour cells | patients with target lesion size reductions (advanced solid tumours; 8 of 38 efficacy-evaluable patients): 21% | median duration of disease control (advanced solid tumours; [7]): 9 weeks | range of duration of disease control (advanced solid tumours; [7]): 1–98 weeks | duration of SD from initiation of therapy until PD (advanced solid tumours; carcinoid patient continued on compassionate use protocol): 54 weeks | number of patients with PR (advanced solid tumours; [8]): 1 | number of patients with SD (advanced solid tumours; [8]): 9 | disease control in patients with carcinoid neuroendocrine tumours (advanced solid tumours; one PR and two SDs): three of five patients had disease control | single-agent anti-tumour activity (advanced solid tumours; weekly i.v. days 1, 8 and 15 of every 28-day cycle): modest anti-tumour activity | effect on GRP78 chemoresistance ([4]; PDAC model): inhibits GRP78 chemoresistance | sensitivity to cytotoxic drugs ([4]; in combination with gemcitabine, drug-resistant PDAC cells): sensitivity to cytotoxic drugs was restored | mean half-life (t1/2) ([5]; across dose levels, may not represent true terminal half-life): 113 h | pharmacokinetic linearity ([5]; across the dose range evaluated (20-780 mg/m^2)): first-order linear pharmacokinetics | dose dependence of PK parameters ([5]; in vivo): increased proportionally with dose | mean total clearance (CLtotal) ([5]; in vivo): 164 mL/h | percentage of the administered dose excreted in the urine (mean) ([5]; in vivo): 1.14% | Any adverse event, patients ([6]; 20 mg/m^2 (n=1)): 1 | Maximum severity of adverse event Grade 1, patients ([6]; 20 mg/m^2 (n=1)): 1 | Related adverse event (related to study drug as assessed by the investigator), patients ([6]; 20 mg/m^2 (n=1)): 1 | Any adverse event, patients ([6]; 40 mg/m^2 (n=1)): 1 | Maximum severity of adverse event Grade 2, patients ([6]; 40 mg/m^2 (n=1)): 1 | Related adverse event (related to study drug as assessed by the investigator), patients ([6]; 40 mg/m^2 (n=1)): 1 | Any adverse event, patients ([6]; 80 mg/m^2 (n=1)): 1 | Maximum severity of adverse event Grade 1, patients ([6]; 80 mg/m^2 (n=1)): 1 | Related adverse event (related to study drug as assessed by the investigator), patients ([6]; 80 mg/m^2 (n=1)): 1 | Any adverse event, patients ([6]; 160 mg/m^2 (n=1)): 1 | Maximum severity of adverse event Grade 1, patients ([6]; 160 mg/m^2 (n=1)): 1 | Related adverse event (related to study drug as assessed by the investigator), patients ([6]; 160 mg/m^2 (n=1)): 1 | Any serious adverse event, patients ([6]; 320 mg/m^2 (n=7)): 4 | Discontinued treatment due to adverse event, patients ([6]; 320 mg/m^2 (n=7)): 1 | Maximum severity of adverse event Grade 1, patients ([6]; 320 mg/m^2 (n=7)): 1 | Maximum severity of adverse event Grade 2, patients ([6]; 320 mg/m^2 (n=7)): 3 | Maximum severity of adverse event Grade 3, patients ([6]; 320 mg/m^2 (n=7)): 3 | Maximum severity of adverse event ≥ Grade 3, patients ([6]; 320 mg/m^2 (n=7)): 3 | Related adverse event (related to study drug as assessed by the investigator), patients ([6]; 320 mg/m^2 (n=7)): 7 | Related serious adverse event, patients ([6]; 320 mg/m^2 (n=7)): 1 | Any adverse event, patients ([6]; 420 mg/m^2 (n=5)): 5 | Any serious adverse event, patients ([6]; 420 mg/m^2 (n=5)): 1 | Discontinued treatment due to adverse event, patients ([6]; 420 mg/m^2 (n=5)): 2 | Maximum severity of adverse event Grade 1, patients ([6]; 420 mg/m^2 (n=5)): 1 | Maximum severity of adverse event Grade 2, patients ([6]; 420 mg/m^2 (n=5)): 2 | Maximum severity of adverse event Grade 3, patients ([6]; 420 mg/m^2 (n=5)): 2 | Maximum severity of adverse event ≥ Grade 3, patients ([6]; 420 mg/m^2 (n=5)): 2 | Related adverse event (related to study drug as assessed by the investigator), patients ([6]; 420 mg/m^2 (n=5)): 4 | Any adverse event, patients ([6]; 500 mg/m^2 (n=3)): 3 | Maximum severity of adverse event Grade 1, patients ([6]; 500 mg/m^2 (n=3)): 1 | Maximum severity of adverse event Grade 2, patients ([6]; 500 mg/m^2 (n=3)): 2 | Related adverse event (related to study drug as assessed by the investigator), patients ([6]; 500 mg/m^2 (n=3)): 2 | Any serious adverse event, patients ([6]; 625 mg/m^2 (n=18)): 6 | Discontinued treatment due to adverse event, patients ([6]; 625 mg/m^2 (n=18)): 2 | Maximum severity of adverse event Grade 1, patients ([6]; 625 mg/m^2 (n=18)): 4 | Maximum severity of adverse event Grade 2, patients ([6]; 625 mg/m^2 (n=18)): 4 | Maximum severity of adverse event Grade 3, patients ([6]; 625 mg/m^2 (n=18)): 9 | Maximum severity of adverse event Grade 5, patients ([6]; 625 mg/m^2 (n=18)): 1 | Maximum severity of adverse event ≥ Grade 3, patients ([6]; 625 mg/m^2 (n=18)): 10 | Related serious adverse event, patients ([6]; 625 mg/m^2 (n=18)): 1 | duration of QTc prolongation after infusion ([6]; 780 mg/m^2): up to 10 hours | Any adverse event, patients ([6]; 780 mg/m^2 (n=9)): 9 | Any serious adverse event, patients ([6]; 780 mg/m^2 (n=9)): 4 | Maximum severity of adverse event Grade 1, patients ([6]; 780 mg/m^2 (n=9)): 1 | Maximum severity of adverse event Grade 2, patients ([6]; 780 mg/m^2 (n=9)): 4 | Maximum severity of adverse event Grade 3, patients ([6]; 780 mg/m^2 (n=9)): 3 | Maximum severity of adverse event Grade 5, patients ([6]; 780 mg/m^2 (n=9)): 1 | Maximum severity of adverse event ≥ Grade 3, patients ([6]; 780 mg/m^2 (n=9)): 4 | Related adverse event (related to study drug as assessed by the investigator), patients ([6]; 780 mg/m^2 (n=9)): 9 | Related serious adverse event, patients ([6]; 780 mg/m^2 (n=9)): 2 | overall tolerability ([6]; 20 to 780 mg/m^2): well tolerated | cumulative toxicity ([6]; across dose levels): no evidence of cumulative toxicity | drug-related renal toxicity ([6]; all dose levels): no evidence of drug-related renal toxicity | MTD (maximum-tolerated dose) ([6]; i.v. infusion days 1, 8 and 15 every 28 days): 625 mg/m^2 | effect on platelets or white blood cells ([6]; in vivo): no effect on platelets or white blood cells | patients with an AE that led to treatment discontinuation ([6]; n=46, all dose levels): 11% | PR prolongation ([6]; no control group, chance effect not excluded): evidence for PR prolongation | Creatine clearance ([6]; over time, all dose levels): stable over time and across all dose levels | serum discolouration at blood draw ([6]; three patients (four blood draws), without any clinical correlates): discoloured serum, green in colour | Any serious adverse event, patients ([6]; total patients (n=46)): 15 | Discontinued treatment due to adverse event, patients ([6]; total patients (n=46)): 5 | Maximum severity of adverse event Grade 1, patients ([6]; total patients (n=46)): 11 | Maximum severity of adverse event Grade 5, patients ([6]; total patients (n=46)): 2 | Maximum severity of adverse event ≥ Grade 3, patients ([6]; total patients (n=46)): 19 | Related serious adverse event, patients ([6]; total patients (n=46)): 4
